The text below walks through data of ChEMBL document CHEMBL4619810, “Fluorescent H2 Receptor Squaramide-Type Antagonists: Synthesis, Characterization, and Applications” (ACS Med Chem Lett, 2020).

Series [1] has as its target Histamine H2 receptor (Rattus norvegicus, UniProt P25102). The series can be described thus: Displacement of [125I]-aminopotentidine from rat H2R expressed in human COS7 cells incubated for 90 mins gamma counting method. It is filed as cell-based, COS-7.
The target of series [2] is T1, Histamine H2 receptor (Homo sapiens, UniProt P25021). The series can be described thus: Binding affinity to H2R in human HEK293T cell membrane assessed as drug localization at 100 nM incubated for 20 mins by confocal microscopy analysis. It is filed as cell-based. The conditions noted are these: HEK-293T. In outline: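 Live HEK293T-hH2R-qs5 cells exposed to fluorescent ligand at 100 nM, 20 min, room temperature; receptor binding at the cell membrane visualized by confocal laser scanning microscopy (63x/1.40 oil immersion objective).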

The target in series [3] is T1, Histamine H2 receptor. The conditions noted are these: Sf9.
Series [4] addresses T1, Histamine H2 receptor. The series can be described thus: Binding affinity to H2R in human HEK293T cell membrane assessed as drug localization at 100 nM in presence of famotidine incubated for 20 mins by confocal microscopy analysis. It is filed as cell-based. The conditions noted are these: HEK-293T. In outline:
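HEK293T-hH2R-qs5 cells incubated with fluorescent ligand (100 nM) for 20 min at rt in the presence of famotidine (300-fold excess) to define nonspecific binding; membrane localization imaged by confocal laser scanning microscopy, 63x/1.40 oil objective.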

For series [5], the system named is HEK-293T. Kind of series: Cytotoxicity against human HEK293T cells assessed as reduction in cell viability at 500 nM incubated for 60 mins by H33342 staining based imaging analysis. To be noted: 1 h, 0.5 µM.
Series [6] concerns HEK-293T. The series can be described thus: Cytotoxicity against human HEK293T cells assessed as reduction in cell viability at 500 nM incubated for 90 mins by flow cytometry analysis. It is filed as cell-based. To be noted: 1.5 h, 0.5 µM.
For series [7], the target named is T1, Histamine H2 receptor. The series can be described thus: Displacement of [3H]UR-DE257 from Gsalphas-coupled human H2R expressed in baculovirus infected Sf9 cells incubated for 60 mins by scintillation counting method.
Series [8] deals with T1, Histamine H2 receptor. The series can be described thus: Binding affinity to human H2R expressed in human HEK293T cells incubated for 60 mins by automated cell imaging analysis. It is filed as cell-based, HEK-293T.
Series [9] addresses T1, Histamine H2 receptor. Kind of series: Binding affinity to human H2R expressed in human HEK293T cells incubated for 90 mins by flowcytometry. It is filed as cell-based, HEK-293T. In a few lines: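 Flow cytometric saturation binding of fluorescent ligands on suspended HEK293T-hH2R-qs5 cells, 90 min incubation; pKd reported as mean ± SEM from three independent experiments, each in duplicate.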

Series [10] has as its target T1, Histamine H2 receptor. Kind of series: Binding affinity to human H2R expressed in human HEK293T cells incubated for 60 mins by imaging flow cytometry analysis. It is filed as cell-based. The conditions noted are these: for Ka: HEK-293T. (In general: In flow cytometry, cells or beads pass a laser one at a time.)
In series [11] the target is T1, Histamine H2 receptor. The series can be described thus: Binding affinity to H2R in human HEK293T cell membrane assessed as drug localization at 75 nM incubated for 60 mins followed by compound washoff by confocal microscopy analysis. It is filed as cell-based. The conditions noted are these: HEK-293T. In outline:
(§1)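 Adherent HEK293T-hH2R-qs5 cells incubated with fluorescent ligand 60 min at rt, then washed; Hoechst 33342 nuclear counterstain; famotidine (300-fold excess) defines nonspecific binding; membrane localization imaged by automated cell imaging.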

For series [12], the target named is T1, Histamine H2 receptor. The series can be described thus: Agonist activity at human H2R expressed in human HEK293T cells assessed as effect on beta-arrestin2 recruitment incubated for 60 mins by brightglo-reagent based assay. To be noted: HEK-293T. It is filed as cell-based.
Series [13] has as its target T1, Histamine H2 receptor. Kind of series: Binding affinity to human H2R expressing Sf9 cells incubated for 60 mins by microbeta scintillation counter method.
Series [14] has as its system HEK-293T. The series can be described thus: Cytotoxicity against human HEK293T cells assessed as reduction in cell viability at 3500 nM incubated for 90 mins by flow cytometry analysis. It is filed as cell-based. To be noted: 1.5 h, 3.5 µM.
Series [15] has as its system HEK-293T. The series can be described thus: Cytotoxicity against human HEK293T cells assessed as reduction in cell viability at 1000 nM incubated for 60 mins by H33342 staining based imaging analysis. To be noted: 1 h, 1 µM.
In series [16] the target is T1, Histamine H2 receptor. Kind of series: Binding affinity to H2R in human HEK293T cell membrane assessed as drug localization at 250 nM incubated for 60 mins followed by compound washoff by confocal microscopy analysis. It is filed as cell-based. To be noted: HEK-293T. In outline: as §1
Series [17] concerns the target T1, Histamine H2 receptor. The series can be described thus: Binding affinity to H2R (unknown origin).
The subject of series [18] is HEK-293T. Kind of series: Cytotoxicity against human HEK293T cells assessed as reduction in cell viability at 100 nM incubated for 90 mins by flow cytometry analysis. It is filed as cell-based. To be noted: 1.5 h, 0.1 µM.
Series [19] concerns HEK-293T. The series can be described thus: Cytotoxicity against human HEK293T cells assessed as reduction in cell viability at 150 nM incubated for 60 mins by H33342 staining based imaging analysis. The conditions noted are these: 1 h, 0.15 µM.
For series [20], the system named is HEK-293T. The series can be described thus: Cytotoxicity against human HEK293T cells assessed as reduction in cell viability at 3000 nM incubated for 60 mins by H33342 staining based imaging analysis. The conditions noted are these: 1 h, 3 µM.
The target in series [21] is T1, Histamine H2 receptor. The series can be described thus: Binding affinity to H2R in human HEK293T cell membrane assessed as drug localization at 500 nM incubated for 60 mins followed by compound washoff by confocal microscopy analysis. It is filed as cell-based. To be noted: HEK-293T. In a few lines:
as §1

The test system of series [22] is HEK-293T. The series can be described thus: Cytotoxicity against human HEK293T cells assessed as reduction in cell viability at 3000 nM incubated for 90 mins by flow cytometry analysis. It is filed as cell-based. The conditions noted are these: 1.5 h, 3 µM.

Active and inactive are the calls of the source. The rule behind the calls is not given here.

T1 sequence (P25021 whole entry): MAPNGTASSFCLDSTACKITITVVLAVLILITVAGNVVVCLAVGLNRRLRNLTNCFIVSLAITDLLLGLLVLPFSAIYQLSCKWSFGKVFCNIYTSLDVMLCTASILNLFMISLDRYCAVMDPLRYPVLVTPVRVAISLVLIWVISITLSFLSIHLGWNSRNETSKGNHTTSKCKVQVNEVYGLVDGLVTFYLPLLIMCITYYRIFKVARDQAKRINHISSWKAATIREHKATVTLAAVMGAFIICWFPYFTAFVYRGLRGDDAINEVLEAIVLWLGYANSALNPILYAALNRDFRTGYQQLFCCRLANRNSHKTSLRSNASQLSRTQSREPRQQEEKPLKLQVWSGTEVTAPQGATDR
Histamine H2 receptor (Rattus norvegicus, UniProt P25102), sequence (P25102 whole entry): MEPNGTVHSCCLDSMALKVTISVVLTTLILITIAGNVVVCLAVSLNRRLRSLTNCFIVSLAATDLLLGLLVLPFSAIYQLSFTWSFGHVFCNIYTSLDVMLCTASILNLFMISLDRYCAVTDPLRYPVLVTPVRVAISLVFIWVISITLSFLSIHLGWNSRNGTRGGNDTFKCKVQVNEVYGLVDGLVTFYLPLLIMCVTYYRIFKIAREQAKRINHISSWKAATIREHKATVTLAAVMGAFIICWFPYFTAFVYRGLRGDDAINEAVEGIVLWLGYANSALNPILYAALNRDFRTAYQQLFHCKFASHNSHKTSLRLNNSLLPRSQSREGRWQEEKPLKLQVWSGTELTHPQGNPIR

For orientation: Ki means the dissociation constant of the complex between target and ligand, obtained from inhibition or displacement. A lower Ki goes with a stronger hold on the target. On Histamine H2 receptor [1], `CNc1ccccc1C(=O)NCCN/C(=N\C#N)NCCCOc1cccc(CN2CCCCC2)c1` had an inhibition constant Ki below 100 nM.

In general, pKb refers to −log10 of the Kb, conventionally taken in molar units. In general, Kd refers to the concentration at which binding is half-saturated. Read a low Kd as tighter binding. For `CC1(C)C(/C=C/C=C/C=C2\N(CCCCCC(=O)NCCCCCCNc3c(NCCCOc4cccc(CN5CCCCC5)c4)c(=O)c3=O)c3ccccc3C2(C)C)=[N+](CCCCS(=O)(=O)[O-])c2ccccc21.O=C(O)C(F)(F)F.O=C(O)C(F)(F)F`, the result on Histamine H2 receptor [2], at Histamine H2 receptor [4] and at Histamine H2 receptor [11] was Active. The same compound yielded a pKb on Histamine H2 receptor [3] of 6.49. Also, the Activity entry in the series with HEK-293T [5] and with HEK-293T [6] was “Non-Toxic” throughout. On Histamine H2 receptor [7], this compound gave an inhibition constant (Ki) of 77.6 nM. The values for the equilibrium dissociation constant (Kd) at Histamine H2 receptor [8] and at Histamine H2 receptor [9] were 16.2 nM and 47.9 nM, respectively. Further, at Histamine H2 receptor [10], the Ka lay within 15000 to 33300 M⁻¹ s⁻¹.

As to `Cc1cc(/C=C/C=C/c2ccc(N(C)C)cc2)cc(C)[n+]1CCCCCCNc1c(NCCCOc2cccc(CN3CCCCC3)c2)c(=O)c1=O.O=C(O)C(F)(F)F.O=C([O-])C(F)(F)F`, on Histamine H2 receptor [12], the result was inactive. This compound yielded a pKb on Histamine H2 receptor [3] of 7.21. Also, the Activity entry with HEK-293T [6] is recorded as “Non-Toxic”. The Ki at Histamine H2 receptor [7] was 19.5 nM. Moreover, the Kd at Histamine H2 receptor [9] is 14.5 nM.

As to `Cc1cc(/C=C/C=C/c2ccc(N(C)C)cc2)cc(C)[n+]1CCCCNc1c(NCCCOc2cccc(CN3CCCCC3)c2)c(=O)c1=O.O=C(O)C(F)(F)F.O=C([O-])C(F)(F)F`, the Activity entry in the series with HEK-293T [5] and with HEK-293T [6] was “Non-Toxic” each time. The compound further had a Ki on Histamine H2 receptor [7] of 17.8 nM. The Kd at Histamine H2 receptor [8] is 74.1 nM; at Histamine H2 receptor [9], 28.2 nM; on Histamine H2 receptor [10], 87.1 nM.

On Histamine H2 receptor [13], `[3H]CC([3H])C(=O)NCCCCCCNc1c(NCCCOc2cccc(CN3CCCCC3)c2)c(=O)c1=O` (centres undefined) had a dissociation constant (Kd) of 31 nM.

Turning to `C[N+]1=C(/C=C/C=C/C=C2\N(CCCCCC(=O)NCCCCNc3c(NCCCOc4cccc(CN5CCCCC5)c4)c(=O)c3=O)c3ccccc3C2(C)C)C(C)(C)c2ccccc21.O=C(O)C(F)(F)F.O=C([O-])C(F)(F)F`, the Activity entry in the series on HEK-293T [5] and with HEK-293T [14] was “Non-Toxic” in each case. Further, on Histamine H2 receptor [7], affinity was put at a Ki of 269 nM. The results for the Kd on Histamine H2 receptor [8] and on Histamine H2 receptor [9] were 120 nM and 288 nM, respectively.

Regarding `CC1(C)C(/C=C/C=C/C=C2\N(CCCCCC(=O)NCCCCNc3c(NCCCOc4cccc(CN5CCCCC5)c4)c(=O)c3=O)c3cc(S(=O)(=O)O)ccc3C2(C)C)=[N+](CCCCS(=O)(=O)[O-])c2ccccc21`, the outcome on Histamine H2 receptor [12] was inactive. For the same compound, the affinity on Histamine H2 receptor [7], expressed as Ki, was 2040 nM.

For the compound `Cc1cc(/C=C/C=C/c2ccc(N(C)C)cc2)cc(C)[n+]1CCCCCCCNc1c(NCCCOc2cccc(CN3CCCCC3)c2)c(=O)c1=O.O=C(O)C(F)(F)F.O=C([O-])C(F)(F)F`, the result on Histamine H2 receptor [12] was inactive. For the same compound, the result at Histamine H2 receptor [2], at Histamine H2 receptor [4] and on Histamine H2 receptor [16] was Active. Also, the negative-log Kb (pKb) at Histamine H2 receptor [3] was determined as 7.85. The Activity entry with HEK-293T [15] and with HEK-293T [6] was “Non-Toxic” throughout. Also, on Histamine H2 receptor [7], the Ki was 17.4 nM. The Kd was 89.1 nM at Histamine H2 receptor [8], 18.6 nM at Histamine H2 receptor [9] and 64.6 nM on Histamine H2 receptor [10]. Also, the Ka on Histamine H2 receptor [10] worked out at 71700 M⁻¹ s⁻¹.

`N#CN=C(NCCCCCCCCNc1ccc([N+](=O)[O-])c2n[o+][n-]c12)NCCCOc1cccc(CN2CCCCC2)c1` gave a Ki on Histamine H2 receptor [1] below 100 nM.

In turn, `CC1(C)C(/C=C/C=C/C=C2\N(CCCCCC(=O)NCCCCCNc3c(NCCCOc4cccc(CN5CCCCC5)c4)c(=O)c3=O)c3ccccc3C2(C)C)=[N+](CCCCS(=O)(=O)[O-])c2ccccc21` showed a pKb on Histamine H2 receptor [17] of 6.89.

As for `C[N+]1=C(/C=C/C=C/C=C2\N(CCCCCC(=O)NCCCCCCNc3c(NCCCOc4cccc(CN5CCCCC5)c4)c(=O)c3=O)c3ccccc3C2(C)C)C(C)(C)c2ccccc21.O=C(O)C(F)(F)F.O=C([O-])C(F)(F)F`, the result on Histamine H2 receptor [12] was inactive. In addition, the outcome on Histamine H2 receptor [2], on Histamine H2 receptor [4] and at Histamine H2 receptor [11] was Active. Moreover, the negative-log Kb (pKb) at Histamine H2 receptor [3] worked out at 7.73. This compound also gave a Ki on Histamine H2 receptor [7] of 21.4 nM. Also, the Activity result in the series on HEK-293T [18] and in the series on HEK-293T [19] was “Non-Toxic” each time. The Kd on Histamine H2 receptor [8] is 15.1 nM; at Histamine H2 receptor [9] it was 12.9 nM. Further, the Ka on Histamine H2 receptor [10] lay within 15000 to 33300 M⁻¹ s⁻¹.

Take `CC1(C)C(/C=C/C=C/C=C2\N(CCCCCC(=O)NCCCCCCNc3c(NCCCOc4cccc(CN5CCCCC5)c4)c(=O)c3=O)c3cc(S(=O)(=O)O)ccc3C2(C)C)=[N+](CCCCS(=O)(=O)[O-])c2ccccc21.O=C(O)C(F)(F)F.O=C(O)C(F)(F)F`: in the series on HEK-293T [20], the Activity result is “Non-Toxic”. Further, the Ki at Histamine H2 receptor [7] is 1320 nM. In addition, the outcome on Histamine H2 receptor [21] was Active. This compound showed a Kd at Histamine H2 receptor [8] of 447 nM.

Consider `CC1(C)C(/C=C/C=C/C=C2\N(CCCCCC(=O)NCCCCNc3c(NCCCOc4cccc(CN5CCCCC5)c4)c(=O)c3=O)c3ccccc3C2(C)C)=[N+](CCCCS(=O)(=O)[O-])c2ccccc21.O=C(O)C(F)(F)F.O=C(O)C(F)(F)F`, for which the Activity entry with HEK-293T [20] and with HEK-293T [22] was “Non-Toxic” in each case. At Histamine H2 receptor [7], this compound showed a Ki of 324 nM. For the same compound, the Kd at Histamine H2 receptor [8] was 170 nM; at Histamine H2 receptor [9], 562 nM.
